Mdm2 MdmX PPI: human Mdm2/MdmX binding inhibition. O15151+Q00987. inhibition, % at 8 µM. 330,000 compounds, 3% hits. SaOS-2 split-luciferase Mdm2/MdmX complementation, luminescence;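 active = inhibition of at least 50% at 8 µM in the primary screen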
Target sequence (O15151 whole entry, looked up): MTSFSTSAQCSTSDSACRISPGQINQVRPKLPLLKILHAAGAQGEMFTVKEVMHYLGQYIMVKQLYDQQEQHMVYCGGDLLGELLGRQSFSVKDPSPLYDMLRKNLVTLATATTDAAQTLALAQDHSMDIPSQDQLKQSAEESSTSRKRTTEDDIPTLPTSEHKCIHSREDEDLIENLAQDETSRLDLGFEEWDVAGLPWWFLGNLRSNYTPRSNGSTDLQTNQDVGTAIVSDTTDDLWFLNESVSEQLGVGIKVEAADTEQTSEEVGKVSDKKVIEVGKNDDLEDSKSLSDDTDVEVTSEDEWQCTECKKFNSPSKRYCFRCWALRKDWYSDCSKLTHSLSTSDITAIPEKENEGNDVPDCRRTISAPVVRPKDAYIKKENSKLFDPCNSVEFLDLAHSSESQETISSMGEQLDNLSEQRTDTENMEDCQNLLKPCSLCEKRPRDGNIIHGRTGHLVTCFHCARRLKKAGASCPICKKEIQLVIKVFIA
Target sequence (Q00987 whole entry, looked up): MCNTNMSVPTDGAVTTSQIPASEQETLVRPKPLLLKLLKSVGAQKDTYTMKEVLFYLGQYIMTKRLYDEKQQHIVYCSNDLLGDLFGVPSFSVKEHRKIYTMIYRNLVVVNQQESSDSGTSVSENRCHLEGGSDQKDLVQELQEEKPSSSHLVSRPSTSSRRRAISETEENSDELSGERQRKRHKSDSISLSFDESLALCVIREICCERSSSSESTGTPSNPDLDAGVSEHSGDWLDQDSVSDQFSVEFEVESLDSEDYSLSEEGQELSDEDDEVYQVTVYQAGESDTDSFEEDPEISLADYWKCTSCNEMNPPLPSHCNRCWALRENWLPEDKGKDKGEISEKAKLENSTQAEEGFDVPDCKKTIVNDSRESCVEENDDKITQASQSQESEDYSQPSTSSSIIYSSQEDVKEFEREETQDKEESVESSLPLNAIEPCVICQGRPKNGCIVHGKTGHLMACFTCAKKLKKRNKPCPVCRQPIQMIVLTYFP
CSC inhib: cancer stem cell inhibition | 300,000 compounds, 1.1% hits | inhibition, % at 7.5 µM | cancer stem cell-like cells viability, luminescence; in the data active = inhibition above about 75%; inconclusive = no clear call, values can overlap the other calls; tested in HMLE shEcad cells
T cruzi inh: blocks replication of Trypanosoma cruzi; inhibition, % (no concentration beside the values); T. cruzi beta-gal in NIH3T3, luminescence, 90 h; 300,000 compounds, 1.4% hits;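 active = mean inhibition across valid replicates above about 55%, limit read from the data; inconclusive = mean below that limit but half or more replicates reach it; inactive = mean below it, under half of replicates reach it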;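 also: signal also drops with host cell toxicity which is not excluded here; 0% = plate median of DMSO wells and 100% = zero luminescence signal; higher percent means less beta-gal luminescence so fewer parasites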
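Material: NIH/3T3 host cells with β-galactosidase reporter T. cruzi; Input: 5,000 host fibroblasts per well; Medium: DMEM, 2% fetal bovine serum; Compound: 50 nL DMSO compound solution per well; Schedule: 3 h host attachment, then at least 90 h co-culture; Detection: luminescent β-galactosidase signal after 60 min lysis.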
L major viab: inhibitors of Leishmania major promastigote growth; 200,000 compounds, 9% hits; Leishmania major promastigotes, resazurin fluorescence viability; inhibition, % at 10 µM; in the data active = inhibition above about 50%;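 also: promastigotes grown with compound for 44 hours at 28 °C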
Beta apoptosis: beta cell apoptosis inhibition | INS-1E cytokine-induced death, ATP luminescence, 48 h; percent of positive-control rescue, neutral wells zero | 300,000 compounds, 0.8% hits | protection from apoptosis, % (no concentration beside the values) | AID 435005;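 active = Every replicate reaches about 75%, or at least half do and their mean reaches it too, limit read from the data; inconclusive = At least half of replicates reach the limit but their mean does not; inactive = Under half of replicates reach the limit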;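 also: 0% = cytokine-treated negative control wells and 100% = positive control rescue; higher means more ATP so stronger rescue from cytokine killing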
SKKanGAS inh: SKKanGAS growth inhibition | S. pyogenes SKKanGAS, kanamycin growth, BacTiter-Glo, 6 h | inhibition, % at 7.5 µM | 300,000 compounds, 1.3% hits | AID 1662;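 active = mean replicate score, as percent of positive control median, at least 50; inconclusive = mean below 50 but one replicate at or above 50; inactive = mean and every replicate below 50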;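 also: strain carries kanamycin resistance gene driven by streptokinase promoter and grows in 40 µg/ml kanamycin; loss of luminescence reflects streptokinase promoter inhibition or plain growth inhibition; 0% = median of DMSO wells and 100% = positive control at its reference dose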
* = called active by the depositor. Sampled rows, rich in hits. Any-hit rate of the full collection: about 9.4%.

`C/C(=N/NC(=O)CCc1c(C)n[nH]c1C)c1cccc([N+](=O)[O-])c1` gave Mdm2 MdmX PPI 23, CSC inhib -13, T cruzi inh 1, Beta apoptosis 1 and SKKanGAS inh 6.
CC1(c2cc([N+](=O)[O-])cc([N+](=O)[O-])c2)CC(C)(C)N(C(=O)c2ccccc2)c2ccccc21 (stereo unspecified) was read as Mdm2 MdmX PPI 30, CSC inhib 22, T cruzi inh 67*, L major viab 98*, Beta apoptosis 21 and SKKanGAS inh 9.
Screening Cc1ccc(C(=O)Nn2cnnc2)cc1 returned Mdm2 MdmX PPI 6, CSC inhib -6, T cruzi inh 2, Beta apoptosis -1 and SKKanGAS inh -5.
For O=C(Nc1ccccc1-c1nnc(SCc2ccc(Cl)cc2)o1)c1ccccc1 the results were Mdm2 MdmX PPI 14, T cruzi inh 71*, L major viab 5, Beta apoptosis 4 and SKKanGAS inh -11.
For Cc1ccc(S(=O)(=O)NCc2ccc(C(=O)NCCN(Cc3ccccc3)C(C)C)cc2)cc1 the results were Mdm2 MdmX PPI 13, CSC inhib 15, T cruzi inh 36, L major viab 67*, Beta apoptosis 18 and SKKanGAS inh 13.
Cc1sc2ncnc(NCC(O)c3ccc([N+](=O)[O-])cc3)c2c1C (stereo unspecified) was read as Mdm2 MdmX PPI 7, CSC inhib -7, T cruzi inh 26, Beta apoptosis 79* and SKKanGAS inh 1.
O=C(Nc1ccc(S(=O)(=O)N2CCOCC2)cc1)c1ccc(CN2CCc3ccccc3C2)cc1 was read as Mdm2 MdmX PPI 32, CSC inhib 0, T cruzi inh 22, L major viab 91*, Beta apoptosis 123* and SKKanGAS inh 10.
Screening COc1c(C)cc(C(=O)C2CCCN(Cc3cnc(N4CCOCC4)s3)C2)cc1C (stereo unspecified) returned Mdm2 MdmX PPI 23, CSC inhib -6, T cruzi inh 40, L major viab 100*, Beta apoptosis -1 and SKKanGAS inh 0.
For S=C(NC1CCCCC1)N1CCn2cccc2C1c1ccncc1 (stereo unspecified) the results were Mdm2 MdmX PPI 22, CSC inhib -7, T cruzi inh -9, L major viab 0, Beta apoptosis -2 and SKKanGAS inh -3.
For Cc1cc(/C=C2/C(=N)N3C(=NC2=O)SN=C3S(C)(=O)=O)c(C)n1-c1ccccc1F the results were Mdm2 MdmX PPI -22, CSC inhib -6, T cruzi inh -12, L major viab 1, Beta apoptosis 2 and SKKanGAS inh 56*.
`O=C1CC(c2ccccc2)CC2=C1CN(C1CCCCC1)CN2` (stereo unspecified) gave Mdm2 MdmX PPI 27, CSC inhib 3, L major viab 82* and Beta apoptosis 0.
Fc1ccc(CNCc2ccc3c(c2)OCO3)cc1 was read as Mdm2 MdmX PPI 1, CSC inhib -11, T cruzi inh 10, Beta apoptosis -3 and SKKanGAS inh -2.
CC1CCCCC1NCC#CCOc1ccc(Cl)cc1 (stereo unspecified) was read as Mdm2 MdmX PPI 19, CSC inhib -11, T cruzi inh 16, L major viab 83*, Beta apoptosis -2 and SKKanGAS inh 19.
Screening N/C(Cc1ccc(Cl)cc1)=N\OC(=O)C1CCCCC1 returned Mdm2 MdmX PPI 15, CSC inhib 0, T cruzi inh 3, L major viab 73*, Beta apoptosis -5 and SKKanGAS inh 0.
For CCc1c(C)nn(C(=O)/C(C#N)=C\N(C)C)c1C the results were Mdm2 MdmX PPI 20, CSC inhib 12, T cruzi inh 1, L major viab -2, Beta apoptosis -5 and SKKanGAS inh 2.
CC(=O)N1CCc2cc(S(=O)(=O)NC(CC(C)C)C(=O)N3CCc4ccccc4C3)ccc21 (stereo unspecified) was read as Mdm2 MdmX PPI -30, CSC inhib 1, T cruzi inh 10, L major viab 73*, Beta apoptosis 0 and SKKanGAS inh -2.
For CCOc1ccc(/C=N/NC(=O)Cc2csc(Nc3cccc(C(F)(F)F)c3)n2)c(OCC)c1 the results were Mdm2 MdmX PPI -6, CSC inhib 2, T cruzi inh 1, L major viab 16, Beta apoptosis -1 and SKKanGAS inh 11.
Screening Nc1nc(N)nc(-c2ccc(Cl)cc2)n1 returned Mdm2 MdmX PPI -1, CSC inhib 0, T cruzi inh -24, L major viab 1, Beta apoptosis 6 and SKKanGAS inh -5.
Screening CC[C@@]1(C(=O)OC)N[C@H](CN(C)C(=O)COC)[C@@H]2C(=O)N(C)C(=O)[C@@H]21 returned Mdm2 MdmX PPI -15.
`Cc1ccc(/C=N/NC(=O)c2cc3c(ccc4ccccc43)o2)o1` gave Mdm2 MdmX PPI 12, T cruzi inh -1 and SKKanGAS inh -7.
Screening O=C(CCc1ccc(Oc2cc([N+](=O)[O-])cc([N+](=O)[O-])c2)cc1)NC1CCCC1 returned Mdm2 MdmX PPI 22, CSC inhib -5, T cruzi inh 63*, L major viab 99*, Beta apoptosis 7 and SKKanGAS inh 15.
CCOC(=O)Cc1nnc(NC(=O)C(CC)Sc2nnc3c4ccccc4n(C)c3n2)s1 (stereo unspecified) was read as Mdm2 MdmX PPI -2, CSC inhib -7, T cruzi inh 3, L major viab -10, Beta apoptosis 6 and SKKanGAS inh 5.
`COc1ccc(CN2C(=O)c3ccccc3C(/C=N\OCc3ccc(C)cc3)C2=O)cc1` (stereo unspecified) gave Mdm2 MdmX PPI -6, CSC inhib 15, T cruzi inh 16, L major viab 37 and SKKanGAS inh 106*.
`O=C(Nc1ccc(S(=O)(=O)N2CCOCC2)cc1)c1ccc([N+](=O)[O-])cc1Cl` gave Mdm2 MdmX PPI 20, CSC inhib -5, T cruzi inh 73*, Beta apoptosis 4 and SKKanGAS inh 7.
O=C1COc2ccc(C(=O)CSc3ccccc3C(=O)O)cc2N1 was read as Mdm2 MdmX PPI 21, CSC inhib -20, T cruzi inh -15, Beta apoptosis 2 and SKKanGAS inh -1.
`COc1cc(-c2cc(-c3ccccc3)nc(SCC(=O)O)c2C#N)cc(OC)c1OC` gave Mdm2 MdmX PPI 20, CSC inhib -23, T cruzi inh 1, Beta apoptosis 2 and SKKanGAS inh 25.
`O=[N+]([O-])c1cc(Br)c(O)c(/C=N/Nc2nnnn2-c2cccc3ccccc23)c1` gave Mdm2 MdmX PPI 8, CSC inhib 51, T cruzi inh -11, L major viab -5 and SKKanGAS inh 66*.
COc1cc(-c2ccc3c(=O)c4ccccc4n(C)c3c2)cc(OC)c1OC was read as Mdm2 MdmX PPI 36, CSC inhib 93*, T cruzi inh 11, Beta apoptosis 12 and SKKanGAS inh 44.

Bioassay records: PubChem BioAssay, several laboratories
